{"source": "paper PMC6153321", "about": "(Pharmacology Research & Perspectives, 2018)", "key": {"RXFP3 [1]": {"biological_target": "T1, RXFP3 (Homo sapiens, UniProt Q9NSD7)", "T1 sequence (Q9NSD7 1-469)": "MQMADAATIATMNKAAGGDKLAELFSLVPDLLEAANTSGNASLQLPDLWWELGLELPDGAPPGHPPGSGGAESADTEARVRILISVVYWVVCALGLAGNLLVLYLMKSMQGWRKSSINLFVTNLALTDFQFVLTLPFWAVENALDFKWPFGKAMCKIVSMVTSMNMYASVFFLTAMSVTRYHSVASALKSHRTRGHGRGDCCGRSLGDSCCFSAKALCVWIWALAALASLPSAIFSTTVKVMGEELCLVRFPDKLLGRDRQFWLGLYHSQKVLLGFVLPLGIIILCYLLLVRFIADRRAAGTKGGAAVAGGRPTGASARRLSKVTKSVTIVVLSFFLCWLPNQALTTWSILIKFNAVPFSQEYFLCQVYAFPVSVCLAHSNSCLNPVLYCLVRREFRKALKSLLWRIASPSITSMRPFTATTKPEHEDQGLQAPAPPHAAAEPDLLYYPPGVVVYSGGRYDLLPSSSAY", "assay": "CAMYEL BRET inhibition of forskolin-stimulated cAMP, HEK-RXFP3 cells", "format": "cell-based", "details": "45 minutes, mean ± SEM, three independent experiments"}, "RXFP3 [2]": {"biological_target": "T1, RXFP3", "assay": "CAMYEL BRET inhibition of forskolin-stimulated cAMP, CHO-RXFP3 cells", "format": "cell-based", "details": "agonist 100 nmol L^−1‐10 μmol L^−1, at about 20‐25 minutes"}, "β‐adrenoceptors [3]": {"tested_on": "β‐adrenoceptors", "assay": "CAMYEL BRET isoprenaline-induced cAMP, HEK293A parental cells", "format": "cell-based, human", "details": "10 μmol L^−1", "summary_of_the_method": "(§1)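 HEK293A parental or Gαs-knockout cells were co-transfected with CAMYEL and RXFP1, then reseeded overnight in phenol-red-free HEPES medium. Isoprenaline (10 μmol L⁻¹) served as a control for endogenous Gαs-coupled β-adrenoceptor signalling. Read-out: vehicle-subtracted, sign-inverted 535/475 nm BRET ratio; three independent experiments.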"}, "β‐adrenoceptors [4]": {"tested_on": "β‐adrenoceptors", "assay": "CAMYEL BRET isoprenaline-induced cAMP, HEK293A ΔGαs cells", "format": "cell-based, human", "details": "10 μmol L^−1", "summary_of_the_method": "as §1"}, "adenylate cyclase [5]": {"tested_on": "adenylate cyclase", "assay": "CAMYEL BRET forskolin-induced cAMP, THP-1 CAMYEL cells", "format": "cell-based, human", "details": "high-CAMYEL THP‐1 cells, three independent experiments"}, "adenylate cyclase [6]": {"tested_on": "adenylate cyclase", "assay": "CAMYEL BRET forskolin-induced cAMP, HEK-RXFP2 cells", "format": "cell-based, human", "details": "45 minutes", "summary_of_the_method": "(§2)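 HEK cells stably expressing RXFP1 (HEK293T background) or RXFP2 were transiently transfected with CAMYEL, then reseeded next day in phenol-red-free complete medium with 25 mmol L⁻¹ HEPES. At 37°C, cells got coelenterazine h (5 μmol L⁻¹ final) for a 5-min baseline, then vehicle, forskolin or agonist for 45 min. Read-out was vehicle-subtracted citrine/Rluc BRET ratio, sign-inverted. Agonist curves at 5 and 45 min as % of 10 μmol L⁻¹ forskolin maximum; n=3.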"}, "adenylate cyclase [7]": {"tested_on": "adenylate cyclase", "assay": "CAMYEL BRET forskolin-induced cAMP, HEK-RXFP1 cells", "format": "cell-based, human", "details": "45 minutes, three independent experiments", "summary_of_the_method": "as §2"}, "adenylate cyclase [8]": {"tested_on": "adenylate cyclase", "assay": "CAMYEL BRET forskolin-induced cAMP, HEK293A ΔGαs cells", "format": "cell-based, human"}, "adenylate cyclase [9]": {"tested_on": "adenylate cyclase", "details": "cited from earlier work"}, "adenylate cyclase [10]": {"tested_on": "adenylate cyclase", "assay": "CAMYEL BRET forskolin-induced cAMP, HEK293A parental cells", "format": "cell-based, human", "details": "45 minutes, three independent experiments"}, "RXFP2": {"biological_target": "RXFP2 (Homo sapiens, UniProt Q8WXD0)", "sequence (Q8WXD0 whole entry)": "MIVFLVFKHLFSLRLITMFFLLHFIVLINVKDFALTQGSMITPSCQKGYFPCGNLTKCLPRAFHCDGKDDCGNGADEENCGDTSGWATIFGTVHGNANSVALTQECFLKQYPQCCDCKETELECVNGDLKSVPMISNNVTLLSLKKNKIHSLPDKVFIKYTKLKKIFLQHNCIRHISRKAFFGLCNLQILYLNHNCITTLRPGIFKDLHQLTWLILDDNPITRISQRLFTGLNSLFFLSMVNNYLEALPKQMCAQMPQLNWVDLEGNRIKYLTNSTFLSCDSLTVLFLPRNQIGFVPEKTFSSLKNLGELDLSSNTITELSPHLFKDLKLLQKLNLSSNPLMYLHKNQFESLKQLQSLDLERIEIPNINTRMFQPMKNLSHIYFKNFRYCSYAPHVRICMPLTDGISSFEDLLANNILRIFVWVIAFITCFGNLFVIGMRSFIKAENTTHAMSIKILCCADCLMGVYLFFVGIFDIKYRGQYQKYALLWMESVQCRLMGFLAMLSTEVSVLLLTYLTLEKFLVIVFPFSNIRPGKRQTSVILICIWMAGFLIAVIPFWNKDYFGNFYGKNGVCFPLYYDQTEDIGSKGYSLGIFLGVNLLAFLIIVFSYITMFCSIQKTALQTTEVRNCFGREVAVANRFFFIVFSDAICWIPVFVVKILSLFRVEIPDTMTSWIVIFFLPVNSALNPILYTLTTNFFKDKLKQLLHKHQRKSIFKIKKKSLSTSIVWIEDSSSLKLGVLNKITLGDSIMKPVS", "assay": "CAMYEL BRET real-time cAMP activation, HEK-RXFP2 cells", "format": "cell-based", "summary_of_the_method": "as §2"}, "GH3B6 cells": {"tested_on": "GH3B6 cells", "details": "cited from earlier work"}}, "note": "Bridge positions count the residues as written; N and C are the ends. Square brackets hold non-standard residues; d marks the D form. Ends that are not written are not given here. Peptide text beside a SMILES is read from it. I, II: the chains in the order shown. S5 = C=CCCC[C@](C)(N)C(=O)O", "data": [{"compound": "CC[C@H](C)[C@@H]1NC(=O)[C@H](Cc2ccccc2)NC(=O)[C@H](CCC(=O)O)NC(=O)[C@H](CCCNC(=N)N)NC(=O)CNC(=O)[C@@H](NC(=O)[C@H](CC(C)C)NC(=O)[C@H](CCCNC(=N)N)NC(=O)[C@@H](NC(=O)CNC(=O)[C@H](Cc2ccc(O)cc2)NC(=O)[C@@H]2CCCN2C(=O)[C@H](C)NC(=O)[C@H](C)NC(=O)[C@@H](N)CCCNC(=N)N)C(C)C)CSSC[C@H](N)C(=O)N[C@@H](CCCCN)C(=O)N[C@@H](Cc2c[nH]c3ccccc23)C(=O)NCC(=O)N[C@@H](C)C(=O)N[C@@H](CO)C(=O)N[C@@H](CCCCN)C(=O)N[C@@H](CO)C(=O)N[C@@H](CCC(=O)O)C(=O)N[C@@H]([C@@H](C)CC)C(=O)N[C@@H](CO)C(=O)N[C@@H](CO)C(=O)N[C@@H](CC(C)C)C(=O)N[C@H](C(=O)O)CSSC[C@@H](C(=O)NCC(=O)NCC(=O)N[C@@H](CO)C(=O)N[C@@H](CCCNC(=N)N)C(=O)N[C@@H](Cc2c[nH]c3ccccc23)C(=O)O)NC(=O)[C@H]([C@@H](C)O)NC(=O)[C@H](Cc2ccccc2)NC(=O)[C@H]([C@@H](C)CC)NC(=O)[C@H](C(C)C)NC(=O)[C@H](C)NC(=O)[C@H](CCCNC(=N)N)NC1=O", "note": "[Analogue 2]", "values": [{"measurement": "pEC50", "setting": "RXFP3 [1]", "value": "Ambiguous"}, {"measurement": "inhibition of forskolin-stimulated cAMP at higher concentrations", "setting": "RXFP3 [2]", "value": "Complete or near‐complete inhibition"}]}, {"compound": "CC(C)NCC(O)c1ccc(O)c(O)c1", "note": "(centres unmarked) [Isoprenaline]", "values": [{"measurement": "cAMP response to isoprenaline", "setting": "β‐adrenoceptors [3]", "value": "robust in the parental cells"}, {"measurement": "cAMP response to isoprenaline", "setting": "β‐adrenoceptors [4]", "value": "abolished in the ΔGαs cells"}]}, {"compound": "CC[C@H](C)[C@@H]1NC(=O)[C@H](Cc2ccccc2)NC(=O)[C@@](C)(NC(=O)[C@H](CCCNC(=N)N)NC(=O)CNC(=O)[C@@H](N)CO)CCCC=CCCC[C@@](C)(C(=O)N[C@H](C(=O)N[C@H](C(=O)N[C@@H](Cc2ccccc2)C(=O)N[C@H](C(=O)N[C@@H](CO)C(=O)NCC(=O)NCC(=O)N[C@@H](CO)C(=O)N[C@@H](CCCNC(=N)N)C(=O)N[C@@H](Cc2c[nH]c3ccccc23)C(N)=O)[C@@H](C)O)[C@@H](C)CC)C(C)C)NC(=O)[C@H](CCCNC(=N)N)NC1=O", "note": "[Peptide 5] (H-SGR[S5]FIR[S5]VIFTSGGSRW-NH2; staple 4-8; N-terminus and C-terminus assumed)", "values": [{"measurement": "inhibition of forskolin-stimulated cAMP at higher concentrations", "setting": "RXFP3 [2]", "value": "Complete or near‐complete inhibition"}]}, {"compound": "C=C[C@@]1(C)CC(=O)[C@]2(O)[C@@]3(C)[C@@H](O)CCC(C)(C)[C@@H]3[C@H](O)[C@H](OC(C)=O)[C@@]2(C)O1", "note": "[forskolin]", "values": [{"measurement": "potency of forskolin (pEC50)", "setting": "adenylate cyclase [5]; 5 minutes", "value": "5.29 ± 0.03"}, {"measurement": "potency of forskolin (pEC50)", "setting": "adenylate cyclase [5]; 45 minutes", "value": "4.93 ± 0.05"}, {"measurement": "potency (pEC50) of forskolin", "setting": "adenylate cyclase [6]; HEK‐RXFP2, three independent experiments", "value": "5.92 ± 0.08"}, {"measurement": "forskolin potency in HEK‐RXFP2 relative to HEK‐RXFP1 cells", "setting": "adenylate cyclase [6]; P < 0.01", "value": "nearly ten times lower than that seen in the HEK‐RXFP1 cells"}, {"measurement": "potency (pEC50) of forskolin", "setting": "adenylate cyclase [7]", "value": "6.77 ± 0.07"}, {"measurement": "potency of forskolin (pEC50)", "setting": "adenylate cyclase [8]; 45 minutes, HEK293A ΔGαs with re‐expression of Gαs, three independent experiments", "value": "7.1 ± 1.29"}, {"measurement": "forskolin-induced cAMP activity", "setting": "adenylate cyclase [8]; HEK293A ΔGαs, without Gαs re-expression", "value": "very weak cAMP activity"}, {"measurement": "forskolin concentration required to detect a cAMP increase", "setting": "adenylate cyclase [8]; HEK293A ΔGαs, increase only transient", "value": "> 10", "unit": "µmol/L"}, {"measurement": "affinity for adenylate cyclase in the absence of Gαs", "setting": "adenylate cyclase [9]", "value": "lower affinity for adenylate cyclase in the absence of Gαs"}, {"measurement": "potency of forskolin (pEC50)", "setting": "adenylate cyclase [10]", "value": "5.91 ± 0.04"}]}, {"compound": "I: PTPEMREKLCGHHFVRALVRVCGGPRWSTEA / II: AAATNPARYCCLSGCTQQDLLTLCPY (disulfide I:10-II:11, I:22-II:24, II:10-II:15) [INSL3]", "values": [{"measurement": "potency increase between 5 and 45 minutes", "setting": "RXFP2; P < 0.01", "value": "~10", "unit": "fold"}, {"measurement": "temporal pattern of cAMP activity", "setting": "RXFP2; sub‐maximal concentrations", "value": "slow, sustained increases"}]}, {"compound": "thyrotropin‐releasing hormone", "values": [{"measurement": "cAMP activity reported by AC8‐localized sensor", "setting": "GH3B6 cells", "value": "increases in cAMP activity"}, {"measurement": "cAMP activity reported by cytosolic or plasma membrane FRET biosensors", "setting": "GH3B6 cells", "value": "not the cytosolic or membrane forms"}]}, {"compound": "vasoactive intestinal peptide: treatment of GH3B6 cells in cited work (ref 49) (HSDAVFTDNYTRLRKQMAVKKYLNSILN; ends and bridges not checked; UniProt P01282 125-152, looked up)", "values": [{"measurement": "cAMP activity reported by AC8‐localized sensor", "setting": "GH3B6 cells", "value": "not detected by an AC8‐localized sensor"}]}]}
